Hits are enriched below; roughly 1.2% of the tested compounds scored in any of these assays.
CRFR2-BP ag: agonists of CRF-BP/CRF-R2 complex, primary screen, cell-based, HEK293, calcium dye fluorescence, uHTS. calcium dye fluorescence (FLIPR); percent of saturating CRF peptide response. AID 588473, 2011. activation, % at 13.2 µM. 350,000 compounds, 0.46% hits;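 active means activation of at least 50%, plus an integration ratio under a set limit after plate pattern correction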;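 further: plate controls were neutral control wells without compound for no effect and CRF at EC100 for full effect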
CRFBP-R2 block: antagonists of CRF-BP/CRF-R2 complex, primary screen, cell-based, HEK293, calcium dye fluorescence, uHTS; CRF-induced calcium fluorescence; inhibition, % at 11.8 µM; 350,000 compounds, 0.59% hits;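 active means inhibition of the ligand-induced calcium signal above about 50% at the single tested concentration, limit read from the data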
TRPML3 agonist: human TRPML3 channel agonists, primary screen, cell-based, HEK293 TRPML3-YFP, Fluo-8 calcium fluorescence, 3 µM. Mucolipin-3 (Homo sapiens), Q8TDD5. 100% = the carbachol control signal. activation, % at 3 µM. 220,000 compounds, 0.29% hits. AID 1448, 2008;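 active means activation above its plate's cutoff, the mean activation of the plate's test wells plus 3 SD, cut at about 12% in these data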;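 further: 0% = DMSO only wells and 100% = carbachol wells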
Target sequence (Q8TDD5 whole entry, looked up): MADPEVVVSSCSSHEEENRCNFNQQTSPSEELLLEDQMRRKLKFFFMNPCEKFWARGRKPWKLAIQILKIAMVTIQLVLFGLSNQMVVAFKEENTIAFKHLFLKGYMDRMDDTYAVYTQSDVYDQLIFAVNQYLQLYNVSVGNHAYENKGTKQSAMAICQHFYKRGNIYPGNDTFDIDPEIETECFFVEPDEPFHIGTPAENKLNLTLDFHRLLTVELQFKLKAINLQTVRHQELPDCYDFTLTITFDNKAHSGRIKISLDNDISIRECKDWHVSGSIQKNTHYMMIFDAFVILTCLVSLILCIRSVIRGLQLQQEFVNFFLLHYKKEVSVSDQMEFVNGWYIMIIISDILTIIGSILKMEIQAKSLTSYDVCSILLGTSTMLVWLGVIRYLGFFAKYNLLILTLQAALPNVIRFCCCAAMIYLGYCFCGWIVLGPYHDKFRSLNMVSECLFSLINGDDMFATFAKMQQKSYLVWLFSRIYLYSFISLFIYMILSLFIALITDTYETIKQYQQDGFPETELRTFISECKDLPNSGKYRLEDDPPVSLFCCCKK
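Material: TRPML3-YFP stable HEK293 cells | Dosing: One concentration, 3 µM nominal, 0.3% DMSO | Timing: 125 s total fluorescence read per well | Technique: Fluo-8 calcium dye fluorescence, ex 470-495, em 515-575 nm | Measure: Percent activation from peak-to-basal fluorescence ratio, scaled between DMSO and carbachol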
TRPN1 ag: zebrafish TRPN1 channel agonists, primary screen, cell-based, HEK293, calcium fluorescence | 220,000 compounds, 0.18% hits | transient receptor potential cation channel N1 (TRPN1/NompC), Danio rerio | HEK293 zebrafish TRPN1-YFP, Fluo-8 calcium fluorescence; 100% = response to 87 µM carbachol | activation, % at 3 µM;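 active means activation above its plate's cutoff, the mean activation of test wells on that plate plus 3 SD, cut at about 19% in these data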;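 further: 0% = DMSO alone and 100% = 87 µM carbachol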
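System: zebrafish TRPN1-YFP in HEK293 cells / Dosing: 3 µM single point / Timing: dye loading 1 h at 37 °C, then 30 min room temperature / Signal: Fluo-8 calcium fluorescence, excitation 470-495 nm, emission 515-575 nm / Read-out basis: percent activation from peak over basal fluorescence ratio, control-normalized / Control set: high carbachol 87 µM, low DMSO alone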
TRPN1 counter: zebrafish TRPN1 channel agonists, counter-screen for TRPML3 agonist project, cell-based, HEK293 TRPN1-YFP, Fluo-8 calcium; shares compounds with TRPML3 agonist; Fluo-8 calcium fluorescence; scaled: carbachol wells 100%, DMSO wells 0%; activation, % at 3 µM; 310 compounds, 10% hits; AID 1525, 2009;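 active means mean activation over replicates above a set limit taken from the earlier TRPN1 channel primary screen, cut at about 19% in these data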;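 further: 100% = carbachol and 0% = 0.3% DMSO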
TRPML3 ag conf: human TRPML3 channel agonists, confirmation, cell-based, HEK293 TRPML3-YFP, Fluo-8 calcium, triplicate; shares compounds with TRPML3 agonist; Fluo-8 calcium fluorescence; 100% set by carbachol, 0% by DMSO; activation, % at 3 µM; 310 compounds, 80% hits;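 active means activation above a set limit derived from the earlier primary screen, cut at about 12% in these data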
Starred values were filed as active, the others as inactive; x = no result shown.

SMILES	CRFR2-BP ag	CRFBP-R2 block	TRPML3 agonist	TRPN1 ag	TRPN1 counter	TRPML3 ag conf
Cc1nnc(-c2ccccc2)c(=O)n1/N=C/c1c(O)ccc2ccccc12	25	-11	13*	15	2	1
COC(=O)c1cc(-c2ccc(S(=O)(=O)N3CCCCC3)cc2)c(C(F)(F)F)s1	4	-24	16*	0	-1	19*
O=S(=O)(N1CCCCC1)N1CCN(c2cc(Cl)ccc2Cl)CC1	0	-78	19*	-1	-1	96*
COc1ccc(CC(=O)OCC(=O)N2CCCc3ccccc32)cc1	1	1	x	x	x	x
O=C(Nc1ncn[nH]1)c1ccc(Cl)cc1Cl	-1	-3	1	1	x	x
C=CCOc1ccc2c(c1)c(S(=O)(=O)c1ccc(C)cc1)cn2COC	0	-7	127*	1	0	139*
O=C(C1Cc2ccccc2CN1S(=O)(=O)c1cccs1)N1CCCCC1 (stereo not given)	-1	-3	15*	-1	0	52*
Cc1ccc(CC(=O)Nc2ncc([N+](=O)[O-])s2)cc1	18	3	8	13	x	x
CN(C)C(=O)c1cc(C(=O)c2ccccc2)c[nH]1	-4	4	x	x	x	x
Cc1ccnc(NC(=O)CCC(=O)N(CC(=O)NC2CCCCC2)Cc2ccccc2)c1	-3	-7	1	3	x	x
CC(c1ccccc1)N(NC(=O)C(O)(c1ccccc1)c1ccccc1)C(=O)c1ccccc1 (stereo not given)	0	6	13*	-1	-1	65*
Cc1onc(-c2ccccc2Cl)c1C(=O)Nc1cccc(-c2nc3ncccn3c2C)c1	0	13	12*	5	8	13*
CCOC(=O)c1cn(Cc2ccccc2)c2cc(C)nn2c1=O	-1	7	1	1	x	x
O=C(Nc1c(S(=O)(=O)c2ccc(Cl)cc2)csc1Br)c1ccccc1Cl	0	-14	33*	-2	-2	44*
CCN(c1ccccc1)S(=O)(=O)c1ccc(F)cc1C	1	10	24*	-2	-3	50*
CCOc1ccc2c(c1)C(C)=CC(C)(C)N2S(=O)(=O)c1ccc(C)cc1	2	23	16*	-1	-1	33*
CCCCCc1cc(O)c2c(C)cc(=O)oc2c1	12	16	5	13	x	x
Cc1ccc(S(=O)(=O)Nc2ccccc2-c2ccccc2)cc1	0	-6	91*	-1	-1	97*
O=C1C2CC=CCC2C(=O)N1c1nccs1 (stereo not given)	0	3	x	x	x	x
NCc1cccc(CNc2ccc([N+](=O)[O-])cc2C(N)=O)c1	1	-4	x	x	x	x
CCOc1ccc(N2C(=O)CC(n3ccc(C)n3)C2=O)cc1 (stereo not given)	-3	4	0	0	x	x
CC1CC1C(=O)OCC(=O)NCc1ccccc1 (stereo not given)	-1	4	x	x	x	x
CN(C)c1ccc(/C=N\NC(=S)SCN2C(=O)C3CCC(C)(C2=O)C3(C)C)cc1 (stereo not given)	-1	4	16*	0	0	0
COc1ccc(OC)c(-c2oc3ccccc3c(=O)c2O)c1	1	-9	-1	-1	x	x
CCOC(=O)CC1CCCCN1C(=O)CCCn1nnnc1CN1CCC(C)CC1 (stereo not given)	2	2	x	x	x	x
COc1cccc(CN(CC2CCCO2)S(=O)(=O)c2ccc(S(=O)(=O)N(C)C)cc2)c1 (stereo not given)	-2	-16	14*	0	1	17*
Cc1ccc(S(=O)(=O)N2CCN(C)CC2)c(C)c1N(C)S(=O)(=O)c1ccc(Cl)cc1	-4	6	77*	1	5	58*
CCCOc1cc(N(CC)CC)ccc1/C=C(/C#N)c1nc2ccc(C)cc2[nH]1	107*	-137	13*	18	24*	13*
Cc1cc(C)nc(/N=C(\N)Nc2ccc(-c3ccccc3)cc2)n1	14	-55	15*	16	21*	11

Screening data: PubChem, several laboratories
